Experimental data pooled from the literature.
Compare with care: the assays were run in different laboratories.
Target: Tyrosine-protein kinase HCK (HCK, Homo sapiens, UniProt P08631)

Structure (SMILES)	assay	conditions	remaining binding [%]
C=CC(=O)N1CCC(C(=O)NCC(=O)N2CCN(c3nc(-c4cnc(N)nc4C(F)F)nc(N4CCOCC4)n3)CC2)CC1	binding, competition with immobilised ligand	1 µM	86
O=C(NCC1CCOCC1)c1n[nH]cc1NC(=O)c1c(F)cccc1F	binding, competition with immobilised ligand	1 µM	100
CC(C)CC(=O)N1CCc2nc(-c3ccc(Br)cc3)nc(N(C)Cc3ccccc3)c2C1	cell-free assay, competition with immobilised ligand	0.1 µM	94
COc1ncc2cc3ccccc3nc2c1C#N	cell-free assay, competition with immobilised ligand	5 µM	100
CCS(=O)(=O)c1cc2cc(C[C@](O)(CC(C)(C)c3ccc(F)cc3C(N)=O)C(F)(F)F)[nH]c2cn1	cell-free assay, competition with immobilised ligand	1 µM	100
O=C(c1ccc(Nc2ncc(Cl)c(-c3cc4ccccc4s3)n2)cc1)N1CCC(N2CCCC2)CC1	binding, competition with immobilised ligand	1 µM	100
CN(C)c1nccc(-c2cnn3ncccc23)n1	binding	1 µM	100
O=C(NCc1ncc(C(F)(F)F)cc1Cl)c1ccc2c(c1)C1(CCS(=O)(=O)CC1)[C@@H](C1CC1)N2S(=O)(=O)c1ccc(F)cc1	cell-free assay, competition with immobilised ligand	1 µM	86
Cc1cnc(Nc2ccc(C(=O)N3CCC(N4CCCC4)CC3)cc2)nc1-c1cc2ccccc2s1	binding, competition with immobilised ligand	1 µM	74
C[C@@H]1CCN(c2nccc(-c3cnn4ncccc34)n2)C1	binding	1 µM	84
CN1CCN(c2cnc3c(C4CCN(C(=O)c5ccc(OC(F)(F)F)cc5N)CC4)ncnc3c2)CC1	cell-free assay, competition with immobilised ligand	1 µM	95
Nc1ncc2c(n1)-c1c([nH]c3ccc(C#CC4CC4)cc13)CCCC2	binding, competition with immobilised ligand	1 µM	100
N[C@@H]1CCN(c2nccc(-c3cnn4ncccc34)n2)C1	binding	1 µM	100
COCCOc1nc(-c2ccc(Cl)nc2)nc2c1CN(C(=O)c1ncn3ccccc13)CC2	cell-free assay, competition with immobilised ligand	0.1 µM	100
CN(C)c1nccc(-c2cnc3ncccn23)n1	binding	1 µM	100
O=C(c1ccc(Nc2ncc(Cl)c(-c3ccc(Cl)s3)n2)cc1)N1CCC(N2CCCC2)CC1	binding, competition with immobilised ligand	1 µM	100
CC1CCCN1c1nccc(-c2cnn3ncccc23)n1 (stereo not drawn)	binding	1 µM	100
Cc1nc(C2CCN(C(=O)c3ccc(OC(F)(F)F)cc3N)CC2)c2ncc(N3CCN(C)CC3)cc2n1	cell-free assay, competition with immobilised ligand	1 µM	95
F[C@@H]1CCN(c2nccc(-c3cnn4ncccc34)n2)C1	binding	1 µM	78
COc1cnc(Nc2cccc(S(N)(=O)=O)c2)nc1N1CCN(c2ccccc2)C(=O)C1	binding, competition with immobilised ligand	1 µM	100
C[C@@H](c1ccc(-n2cnc3c(N)ncnc32)cc1)N1CCc2nn(C)c(Cc3ccccc3)c2C1=O	binding, competition with immobilised ligand	0.1 µM	86
